Laboratory results: ChEMBL document CHEMBL1781920, “Synthesis and antimicrobial activity of some new 4-hetarylpyrazole and furo[2,3-c]pyrazole derivatives” (2011)
Values after ≈ are worked out from the molar mass of the structure shown.

Legend:
Assay type in all cases: functional
Pseudomonas aeruginosa [1] = test: Antibacterial activity against Pseudomonas aeruginosa ATCC 27853 after 24 hrs by serial dilution method; conditions: ATCC 27853, 24 h
Outline: (§1)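 Broth microdilution in Mueller–Hinton broth, run only for compounds giving zones >14 mm in the disk test. DMF stocks were diluted twofold from 500 to 3.125, and about 10⁶ CFU/mL bacteria were added per well. Sealed plates were kept at 37 °C for 24 h in a humid chamber. MIC was taken as the lowest concentration without visible turbidity.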

Escherichia coli [2] = test: Antibacterial activity against Escherichia coli ATCC 14169 at 1 mg/ml after 24 hrs by agar-diffusion method; conditions: ATCC 14169, 24 h, read-out: IZ
Outline: (§2)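 Agar disk diffusion on nutrient agar seeded with about 10⁶ CFU/mL of the test bacterium. Filter-paper disks were impregnated with compound in DMF at 1 mg/mL, two disks per plate, in triplicate. DMF alone served as control. Plates were incubated at 37 °C for 24 h, and the mean inhibition-zone diameter was recorded in mm.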

Pseudomonas aeruginosa [3] = test: Antibacterial activity against Pseudomonas aeruginosa ATCC 27853 at 1 mg/ml after 24 hrs by agar-diffusion method; conditions: ATCC 27853, 24 h, read-out: IZ; outline: as §2
Bacillus subtilis [4] = test: Antibacterial activity against Bacillus subtilis ATCC 6633 after 24 hrs by serial dilution method; conditions: ATCC 6633, 24 h; outline: as §1
Fusarium oxysporum [5] = test: Antifungal activity against Fusarium oxysporum ATCC 16417 at 1 mg/ml after 48 hrs by agar-diffusion method; conditions: ATCC 16417, 48 h, read-out: IZ
Outline: (§3)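 Fungi were seeded at 10⁴ CFU/mL onto nutrient agar plates. Filter-paper disks carried compound dissolved in DMF at 1 mg/mL, two disks per plate, in triplicate, with a DMF-only control. After 48 h incubation at 37 °C, the average diameter of the growth-inhibition zone was read in mm.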

Fusarium oxysporum [6] = test: Antifungal activity against Fusarium oxysporum ATCC 16417 after 48 hrs by serial dilution method; conditions: ATCC 16417, 48 h
Outline: (§4)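 MICs were measured by microdilution in Sabouraud liquid medium, for compounds with disk zones >14 mm. DMF stocks were serially diluted twofold across 500–3.125. Sealed plates were incubated at 37 °C for 48 h in a humid chamber. The lowest concentration with no visible turbidity was recorded as the MIC.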

Botrytis fabae [7] = test: Antifungal activity against Botrytis fabae ATCC 14862 at 1 mg/ml after 48 hrs by agar-diffusion method; conditions: ATCC 14862, 48 h, read-out: IZ; outline: as §3
Bacillus subtilis [8] = test: Antibacterial activity against Bacillus subtilis ATCC 6633 at 1 mg/ml after 24 hrs by agar-diffusion method; conditions: ATCC 6633, 24 h, read-out: IZ; outline: as §2
Escherichia coli [9] = test: Antibacterial activity against Escherichia coli ATCC 14169 after 24 hrs by serial dilution method; conditions: ATCC 14169, 24 h; outline: as §1
Bacillus thuringiensis [10] = test: Antibacterial activity against Bacillus thuringiensis ATCC 6051 after 24 hrs by serial dilution method; conditions: ATCC 6051, 24 h; outline: as §1
Botrytis fabae [11] = test: Antifungal activity against Botrytis fabae ATCC 14862 after 48 hrs by serial dilution method; conditions: ATCC 14862, 48 h; outline: as §4
Bacillus thuringiensis [12] = test: Antibacterial activity against Bacillus thuringiensis ATCC 6051 at 1 mg/ml after 24 hrs by agar-diffusion method; conditions: ATCC 6051, 24 h, read-out: IZ; outline: as §2
Bacillus subtilis [13] = test: Antibacterial activity against Bacillus subtilis ATCC 6633 after 24 hrs by serial dilution method relative to cephalothin
Bacillus subtilis [14] = test: Antibacterial activity against Bacillus subtilis ATCC 6633 after 24 hrs by serial dilution method relative to chloramphenicol
Bacillus thuringiensis [15] = test: Antibacterial activity against Bacillus thuringiensis ATCC 6051 after 24 hrs by serial dilution method relative to chloramphenicol

Compound | MIC (Pseudomonas aeruginosa [1]) [µg/mL] | MIC (Bacillus subtilis [4]) [µg/mL] | MIC (Fusarium oxysporum [6]) [µg/mL] | MIC (Escherichia coli [9]) [µg/mL] | MIC (Bacillus thuringiensis [10]) [µg/mL] | MIC (Botrytis fabae [11]) [µg/mL] | zone of inhibition at 1000 µg/mL (Escherichia coli [2]) [mm] | zone of inhibition at 1000 µg/mL (Pseudomonas aeruginosa [3]) [mm] | zone of inhibition at 1000 µg/mL (Fusarium oxysporum [5]) [mm] | zone of inhibition at 1000 µg/mL (Botrytis fabae [7]) [mm] | zone of inhibition at 1000 µg/mL (Bacillus subtilis [8]) [mm] | zone of inhibition at 1000 µg/mL (Bacillus thuringiensis [12]) [mm] | Activity (Bacillus subtilis [13]) [%] | Activity (Bacillus subtilis [14]) [%] | Activity (Bacillus thuringiensis [15]) [%]
Cc1nn(-c2ccccc2)c2c1/C(=N/c1cnccn1)CO2 | 100 (≈ 343 µM) | 12.5 (≈ 42.9 µM) | 12.5 (≈ 42.9 µM) | 50 (≈ 172 µM) | 100 (≈ 343 µM) | 100 (≈ 343 µM) | 20 | 16 | 31 | 16 | 32 | 15 | 50 | 25 | 
Cc1nn(-c2ccccc2)c2c1/C(=N/c1nnc[nH]1)CO2 | 100 (≈ 357 µM) | 6.25 (≈ 22.3 µM) | 100 (≈ 357 µM) | 100 (≈ 357 µM) | 6.25 (≈ 22.3 µM) | 50 (≈ 178 µM) | 15 | 16 | 15 | 19 | 38 | 38 |  |  | 
Cc1[nH]n(-c2ccccc2)c(=O)c1C(=O)CN1CCCCC1 | 100 (≈ 334 µM) | 3.12 (≈ 10.4 µM) | 100 (≈ 334 µM) | 50 (≈ 167 µM) | 6.25 (≈ 20.9 µM) | 12.5 (≈ 41.8 µM) | 19 | 16 | 14 | 31 | 43 | 38 |  |  | 
Cc1[nH]n(-c2ccccc2)c(=O)c1C1=Nc2ccccc2OC1 | 100 (≈ 328 µM) | 50 (≈ 164 µM) | 100 (≈ 328 µM) | 50 (≈ 164 µM) | 50 (≈ 164 µM) | 100 (≈ 328 µM) | 19 | 15 | 15 | 15 | 20 | 19 |  |  | 
Cc1[nH]n(-c2ccccc2)c(=O)c1C1=Nc2ccccc2SC1 | 100 (≈ 311 µM) | 100 (≈ 311 µM) | 100 (≈ 311 µM) | 100 (≈ 311 µM) | 100 (≈ 311 µM) | 50 (≈ 156 µM) | 15 | 16 | 15 | 19 | 15 | 15 |  |  | 
O=C(N[C@H](CO)[C@H](O)c1ccc([N+](=O)[O-])cc1)C(Cl)Cl [CHLORAMPHENICOL] | 6.25 (≈ 19.3 µM) | 3.12 (≈ 9.67 µM) |  | 6.25 (≈ 19.3 µM) | 3.12 (≈ 9.67 µM) |  | 37 | 38 |  |  | 42 | 44 |  |  | 
C[C@@H]1C[C@@H]([C@H](O)CC2CC(=O)NC(=O)C2)C(=O)[C@@H](C)C1 [CYCLOHEXIMIDE] |  |  | 3.12 (≈ 11.1 µM) |  |  | 3.12 (≈ 11.1 µM) |  |  | 43 | 42 |  |  |  |  | 

Further lines, with some results ahead:

MIC (Pseudomonas aeruginosa [1]) [µg/mL] | MIC (Bacillus subtilis [4]) [µg/mL] | MIC (Fusarium oxysporum [6]) [µg/mL] | MIC (Escherichia coli [9]) [µg/mL] | MIC (Bacillus thuringiensis [10]) [µg/mL] | MIC (Botrytis fabae [11]) [µg/mL] | Compound | zone of inhibition at 1000 µg/mL (Escherichia coli [2]) [mm] | zone of inhibition at 1000 µg/mL (Pseudomonas aeruginosa [3]) [mm] | zone of inhibition at 1000 µg/mL (Fusarium oxysporum [5]) [mm] | zone of inhibition at 1000 µg/mL (Botrytis fabae [7]) [mm] | zone of inhibition at 1000 µg/mL (Bacillus subtilis [8]) [mm] | zone of inhibition at 1000 µg/mL (Bacillus thuringiensis [12]) [mm] | Activity (Bacillus subtilis [13]) [%] | Activity (Bacillus subtilis [14]) [%] | Activity (Bacillus thuringiensis [15]) [%]
6.25 (≈ 21.5 µM) | 25 (≈ 86.1 µM) | 100 (≈ 344 µM) | 6.25 (≈ 21.5 µM) | 25 (≈ 86.1 µM) | 50 (≈ 172 µM) | Cc1nn(-c2ccccc2)c2c1/C(=N/c1ccccn1)CO2 | 38 | 15 | 16 | 20 | 26 | 25 |  |  | 
50 (≈ 152 µM) | 3.12 (≈ 9.49 µM) | 6.25 (≈ 19 µM) | 50 (≈ 152 µM) | 6.25 (≈ 19 µM) | 6.25 (≈ 19 µM) | Cc1nn(-c2ccccc2)c2c1/C(=N/c1nc3ccccc3[nH]1)CO2 | 19 | 20 | 14 | 37 | 44 | 37 |  |  | 
6.25 (≈ 17.4 µM) | 12.5 (≈ 34.9 µM) | 6.25 (≈ 17.4 µM) | 6.25 (≈ 17.4 µM) | 100 (≈ 279 µM) | 6.25 (≈ 17.4 µM) | Cc1[nH]n(-c2ccccc2)c(=O)c1-c1cc2c(=O)oc3ccccc3c2o1 | 15 | 38 | 37 | 37 | 33 | 15 | 50 | 25 | 
12.5 (≈ 39.3 µM) | 6.25 (≈ 19.6 µM) | 25 (≈ 78.5 µM) | 100 (≈ 314 µM) | 6.25 (≈ 19.6 µM) | 50 (≈ 157 µM) | Cc1[nH]n(-c2ccccc2)c(=O)c1C(=O)c1cc2ccccc2o1 | 15 | 33 | 26 | 19 | 38 | 37 |  | 50 | 50
50 (≈ 150 µM) | 6.25 (≈ 18.8 µM) | 100 (≈ 301 µM) | 25 (≈ 75.2 µM) | 6.25 (≈ 18.8 µM) | 100 (≈ 301 µM) | Cc1[nH]n(-c2ccccc2)c(=O)c1C(=O)c1oc2ccccc2c1C | 27 | 19 | 15 | 15 | 37 | 37 |  | 50 | 50
50 (≈ 169 µM) | 3.12 (≈ 10.5 µM) | 50 (≈ 169 µM) | 100 (≈ 337 µM) | 6.25 (≈ 21.1 µM) | 25 (≈ 84.4 µM) | CC(=O)c1cc(-c2c(C)[nH]n(-c3ccccc3)c2=O)oc1C | 15 | 18 | 20 | 26 | 42 | 37 |  |  | 
50 (≈ 166 µM) | 12.5 (≈ 41.5 µM) | 50 (≈ 166 µM) | 100 (≈ 332 µM) | 6.25 (≈ 20.7 µM) | 50 (≈ 166 µM) | Cc1[nH]n(-c2ccccc2)c(=O)c1C(=O)CN1CCOCC1 | 16 | 20 | 19 | 19 | 32 | 38 |  |  | 
50 (≈ 164 µM) | 50 (≈ 164 µM) | 100 (≈ 329 µM) | 100 (≈ 329 µM) | 100 (≈ 329 µM) | 50 (≈ 164 µM) | Cc1[nH]n(-c2ccccc2)c(=O)c1C1=Nc2ccccc2NC1 | 15 | 19 | 15 | 20 | 19 | 15 |  |  | 
6.25 (≈ 15.8 µM) | 6.25 (≈ 15.8 µM) |  | 6.25 (≈ 15.8 µM) | 6.25 (≈ 15.8 µM) |  | CC(=O)OCC1=C(C(=O)O)N2C(=O)[C@@H](NC(=O)Cc3cccs3)[C@H]2SC1 [CEPHALOTHIN] | 38 | 37 |  |  | 36 | 37 |  |  | 
